# In ChEMBL document CHEMBL5674880 (PLoS One, 2018):
# Experiments:
# [1] = system: KLE; assay: Antiproliferative activity against human KLE cells in 2D growth culture; format: functional, cell-based
# How it was run: (§1)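 2D monolayer proliferation screen across the 240-line Eurofins Oncopanel of human cancer cell lines (mycoplasma-negative, STR-verified). Compound was titrated to a highest tested concentration of 25 μM. Values are the mean of three replicates.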
# [2] = system: DMS-153; assay: Antiproliferative activity against human DMS-153 cells expressing wild-type KRAS; format: functional, cell-based
# How it was run: (§2)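 Proliferation of human lung cancer cell lines (NSCLC and others) with KRAS mutant or wild-type status. Compound was tested at concentrations up to 25 µM.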
# [3] = Antiproliferative activity against human C4-1 cells in 2D growth culture; format: functional, cell-based; how it was run: as §1
# [4] = system: HT-3; assay: Antiproliferative activity against human HT-3 cells in 2D growth culture; format: functional, cell-based; how it was run: as §1
# [5] = system: NCI-H2029; assay: Antiproliferative activity against human NCI-H2029 cells expressing wild-type KRAS; format: functional, cell-based; how it was run: as §2
# [6] = system: NCI-H23; assay: Antiproliferative activity against human NCI-H23 cells expressing KRAS G12C mutant; format: functional, cell-based; how it was run: as §2
# [7] = Antiproliferative activity against human SK-N-BE(2)-C cells in 3D growth culture; format: functional, cell-based
# How it was run: (§3)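 3D growth in matrigel, within a 140-cell-line panel of the Eurofins Oncopanel (mycoplasma negative, STR verified). Compound dosed across a concentration series with a top concentration of 25 μM. Each value is the mean of three replicates.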
# [8] = system: HLE; assay: Antiproliferative activity against human HLE cells in 2D growth culture; format: functional, cell-based; how it was run: as §1
# [9] = system: ES-2; assay: Antiproliferative activity against human ES2 cells in 3D growth culture; format: functional, cell-based
# How it was run: (§4)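 3D proliferation in the Eurofins Oncopanel, with a panel of 140 human cancer cell lines grown in Matrigel. The highest concentration tested was 25 μM. Each value is the mean of three replicates.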
# [10] = system: AGS; assay: Antiproliferative activity against human AGS cells in 2D growth culture; format: functional, cell-based; how it was run: as §1
# [11] = system: 5637; assay: Antiproliferative activity against human 5637 cells in 2D growth culture; format: functional, cell-based; how it was run: as §1
# [12] = system: SR; assay: Antiproliferative activity against human SR cells in 2D growth culture; format: functional, cell-based
# How it was run: (§5)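 2D monolayer culture in the Eurofins Oncopanel of 240 cancer cell lines (mycoplasma negative, STR verified). Compound dosed across a concentration series with a top concentration of 25 μM. Each value is the mean of three replicates.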
# [13] = system: J82; assay: Antiproliferative activity against human J82 cells in 2D growth culture; format: functional, cell-based; how it was run: as §1
# [14] = system: DOHH-2; assay: Antiproliferative activity against human DOHH-2 cells in 2D growth culture; format: functional, cell-based; how it was run: as §1
# [15] = system: DMS-53; assay: Antiproliferative activity against human DMS-53 expressing wild-type KRAS; format: functional, cell-based; how it was run: as §2
# [16] = Antiproliferative activity against human HLF cells in 2D growth culture; format: functional, cell-based; how it was run: as §1
# [17] = system: ES-2; assay: Antiproliferative activity against human ES-2 cells in 2D growth culture; format: functional, cell-based; how it was run: as §1
# [18] = system: SHP77; assay: Antiproliferative activity against human SHP77 cells expressing KRAS G12V mutant; format: functional, cell-based
# [19] = system: SH-4; assay: Antiproliferative activity against human SH-4 cells in 3D growth culture; format: functional, cell-based; how it was run: as §3
# [20] = system: SH-4; assay: Antiproliferative activity against human SH-4 cells in 2D growth culture; format: functional, cell-based; how it was run: as §5
# [21] = system: RKO; assay: Antiproliferative activity against human RKO cells in 2D growth culture; format: functional, cell-based; how it was run: as §1
# [22] = system: DK-MG; assay: Antiproliferative activity against human DK-MG cells in 2D growth culture; format: functional, cell-based; how it was run: as §1
# [23] = system: RKO; assay: Antiproliferative activity against human RKO cells in 3D growth culture; format: functional, cell-based; how it was run: as §3
# [24] = system: Hs 766; assay: Antiproliferative activity against human Hs766T cells in 3D growth culture; format: functional, cell-based; how it was run: as §4
# [25] = system: J82; assay: Antiproliferative activity against human J82 cells in 3D growth culture; format: functional, cell-based; how it was run: as §4
# [26] = system: Y79; assay: Antiproliferative activity against human Y79 cells in 2D growth culture; format: functional, cell-based; how it was run: as §5
# [27] = system: DB; assay: Antiproliferative activity against human DB cells in 2D growth culture; format: functional, cell-based; how it was run: as §1
# [28] = system: JAR; assay: Antiproliferative activity against human JAR cells in 3D growth culture; format: functional, cell-based; how it was run: as §4
# [29] = system: PC-3; assay: Antiproliferative activity against human PC-3 cells in 3D growth culture; format: functional, cell-based; how it was run: as §4
# [30] = Antiproliferative activity against human HLF cells in 3D growth culture; format: functional, cell-based; how it was run: as §4
# [31] = system: HOS; assay: Antiproliferative activity against human HOS cells in 2D growth culture; format: functional, cell-based; how it was run: as §1
# [32] = Antiproliferative activity against human MT-3 cells in 2D growth culture; format: functional, cell-based; how it was run: as §1
# [33] = system: H4; assay: Antiproliferative activity against human H4 cells in 2D growth culture; format: functional, cell-based; how it was run: as §1
# [34] = system: COR-L88; assay: Antiproliferative activity against human COR-L88 cells expressing wild-type KRAS; format: functional, cell-based; how it was run: as §2
# [35] = system: NCI-H2122; assay: Antiproliferative activity against human NCI-H2122 cells expressing KRAS G12C mutant; format: functional, cell-based; how it was run: as §2
# [36] = system: C32; assay: Antiproliferative activity against human C32 cells in 3D growth culture; format: functional, cell-based; how it was run: as §4
# [37] = system: RD; assay: Antiproliferative activity against human RD cells in 3D growth culture; format: functional, cell-based; how it was run: as §4
# [38] = system: A549; assay: Antiproliferative activity against human A549 cells expressing KRAS G12S mutant; format: functional, cell-based; how it was run: as §2
# [39] = system: SW1573; assay: Antiproliferative activity against human SW1573 cells expressing KRAS G12C mutant; format: functional, cell-based
# [40] = Antiproliferative activity against human BC1 cells in 2D growth culture; format: functional, cell-based; how it was run: as §1
# [41] = system: JAR; assay: Antiproliferative activity against human JAR cells in 2D growth culture; format: functional, cell-based; how it was run: as §1
# [42] = Antiproliferative activity against human A7 cells in 2D growth culture; format: functional, cell-based; how it was run: as §1
# [43] = system: PC-3; assay: Antiproliferative activity against human PC-3 cells in 2D growth culture; format: functional, cell-based; how it was run: as §1
# [44] = Antiproliferative activity against human MT-3 cells in 3D growth culture; format: functional, cell-based; how it was run: as §4
# [45] = system: Hs 766; assay: Antiproliferative activity against human Hs 766T cells in 2D growth culture; format: functional, cell-based; how it was run: as §1
# [46] = system: HepG2; assay: Antiproliferative activity against human HepG2 cells; format: functional, cell-based
# [47] = system: COR-L105; assay: Antiproliferative activity against human COR-L105 cells expressing wild-type KRAS; format: functional, cell-based; how it was run: as §2
# [48] = system: NCI-H441; assay: Antiproliferative activity against human NCI-H441 cells expressing KRAS G12V mutant; format: functional, cell-based; how it was run: as §2
# [49] = system: 5637; assay: Antiproliferative activity against human 5637 cells in 3D growth culture; format: functional, cell-based; how it was run: as §4
# [50] = system: Y79; assay: Antiproliferative activity against human Y79 cells in 3D growth culture; format: functional, cell-based; how it was run: as §3
# [51] = system: EB-3; assay: Antiproliferative activity against human EB-3 cells in 2D growth culture; format: functional, cell-based; how it was run: as §1
# [52] = system: HT; assay: Antiproliferative activity against human HT cells in 2D growth culture; format: functional, cell-based; how it was run: as §1
# [53] = Antiproliferative activity against human SK-N-BE(2)-C cells in 2D growth culture; format: functional, cell-based; how it was run: as §5
# [54] = Antiproliferative activity against human C4-1 cells in 3D growth culture; format: functional, cell-based; how it was run: as §4
# [55] = system: RD; assay: Antiproliferative activity against human RD cells in 2D growth culture; format: functional, cell-based; how it was run: as §1
# [56] = system: C32; assay: Antiproliferative activity against human C32 cells in 2D growth culture; format: functional, cell-based; how it was run: as §1
# [57] = system: SK-LU-1; assay: Antiproliferative activity against human SK-LU-1 cells expressing KRAS G12D mutant; format: functional, cell-based
# [58] = system: NCI-H2081; assay: Antiproliferative activity against human NCI-H2081 cells expressing wild-type KRAS; format: functional, cell-based; how it was run: as §2
# [59] = system: U-266; assay: Antiproliferative activity against human U266B1 cells in 2D growth culture; format: functional, cell-based; how it was run: as §5
# [60] = system: HT-3; assay: Antiproliferative activity against human HT-3 cells in 3D growth culture; format: functional, cell-based; how it was run: as §4
# [61] = system: EM-2; assay: Antiproliferative activity against human EM-2 cells in 2D growth culture; format: functional, cell-based; how it was run: as §1
# [62] = system: T-24; assay: Antiproliferative activity against human T24 cells in 2D growth culture; format: functional, cell-based; how it was run: as §5
# [63] = system: MX1; assay: Antiproliferative activity against human MX1 cells in 2D growth culture; format: functional, cell-based; how it was run: as §1
# [64] = target: Histone-lysine N-methyltransferase SMYD3 (Homo sapiens, UniProt Q9H7B4); assay: Inhibition of SMYD3 (unknown origin)
# Chain of Histone-lysine N-methyltransferase SMYD3 (Q9H7B4 whole entry): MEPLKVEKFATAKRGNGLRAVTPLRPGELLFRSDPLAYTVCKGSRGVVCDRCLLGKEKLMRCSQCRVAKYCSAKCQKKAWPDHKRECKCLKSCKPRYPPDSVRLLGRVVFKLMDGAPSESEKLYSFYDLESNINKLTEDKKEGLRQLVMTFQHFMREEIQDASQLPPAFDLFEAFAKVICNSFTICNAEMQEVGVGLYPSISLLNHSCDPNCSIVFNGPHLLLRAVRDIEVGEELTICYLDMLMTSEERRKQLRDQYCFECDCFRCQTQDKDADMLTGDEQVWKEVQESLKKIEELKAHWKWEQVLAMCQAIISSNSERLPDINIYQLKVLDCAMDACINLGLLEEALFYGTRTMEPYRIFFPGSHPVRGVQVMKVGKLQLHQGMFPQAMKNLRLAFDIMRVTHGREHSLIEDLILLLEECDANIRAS
structure (smiles),measurement,setting,value
N[C@H]1CC[C@H](S(=O)(=O)N2[C@@H]3CC[C@H]2C[C@@H](NC(=O)c2cc(C4CC4)on2)C3)CC1,IC50,[1],> 25 µM
same,IC50,[2],> 20 µM
same,IC50,[3],> 25 µM
same,IC50,[4],> 25 µM
same,IC50,[5],> 20 µM
same,IC50,[6],> 20 µM
same,IC50,[7],> 25 µM
same,IC50,[8],> 25 µM
same,IC50,[9],> 25 µM
same,IC50,[10],> 25 µM
same,IC50,[11],> 25 µM
same,IC50,[12],> 25 µM
same,IC50,[13],> 25 µM
same,IC50,[14],> 25 µM
same,IC50,[15],> 20 µM
same,IC50,[16],> 25 µM
same,IC50,[17],> 25 µM
same,IC50,[18],> 20 µM
same,IC50,[19],> 25 µM
same,IC50,[20],> 25 µM
same,IC50,[21],> 25 µM
same,IC50,[22],> 25 µM
same,IC50,[23],> 25 µM
same,IC50,[24],> 25 µM
same,IC50,[25],> 25 µM
same,IC50,[26],> 25 µM
same,IC50,[27],> 25 µM
same,IC50,[28],> 25 µM
same,IC50,[29],> 25 µM
same,IC50,[30],> 25 µM
same,IC50,[31],> 25 µM
same,IC50,[32],> 25 µM
same,IC50,[33],> 25 µM
same,IC50,[34],> 20 µM
same,IC50,[35],> 20 µM
same,IC50,[36],> 25 µM
same,IC50,[37],> 25 µM
same,IC50,[38],> 20 µM
same,IC50,[39],> 20 µM
same,IC50,[40],> 25 µM
same,IC50,[41],> 25 µM
same,IC50,[42],> 25 µM
same,IC50,[43],> 25 µM
same,IC50,[44],> 25 µM
same,IC50,[45],> 25 µM
same,IC50,[46],> 40 µM
same,IC50,[47],> 20 µM
same,IC50,[48],> 20 µM
same,IC50,[49],> 25 µM
same,IC50,[50],> 25 µM
same,IC50,[51],> 25 µM
same,IC50,[52],> 25 µM
same,IC50,[53],> 25 µM
same,IC50,[54],> 25 µM
same,IC50,[55],> 25 µM
same,IC50,[56],> 25 µM
same,IC50,[57],> 20 µM
same,IC50,[58],> 20 µM
same,IC50,[59],> 25 µM
same,IC50,[60],> 25 µM
same,IC50,[61],> 25 µM
same,IC50,[62],> 25 µM
same,IC50,[63],> 25 µM
O=C1Cc2cc(C(=O)N[C@H]3C[C@H]4CC[C@@H](C3)N4S(=O)(=O)CC3CCN(CCCC(F)(F)F)CC3)c(Cl)cc2N1,IC50,[64],0.005 µM
